# According to ChEMBL document CHEMBL5058577, “EUbOPEN Chemogenomics Library 2 (Multiplex)” (2022):
# Test system: U2OS
# Assay: Multiplex assay against U2OS
# Type: toxicity, cell-based
# Conditions: human
# Procedure, shortened: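 At seeding, live cells were stained with Hoechst33342, BioTracker Green Microtubule Cytoskeleton Dye, MitoTracker Red and Annexin V Alexa Fluor 680. After compound addition they were imaged on a CQ1 microscope at 37°C and 5% CO2, and CellPathfinder machine-learning gating sorted them into Hoechst high-intensity objects or normal cells, with normal cells further split into healthy, pyknosed or fragmented nuclei and pyknosed cells into mitotic or apoptotic. Tubulin, mitochondrial-mass and membrane-permeability phenotypes are given as per cents of cells with healthy nuclei.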
# [1] = 12 h, 1 µM, compound concentration 1 uM, replicate 1
# [2] = 12 h, 1 µM, compound concentration 1 uM, replicate 2
# [3] = 12 h, 10 µM, compound concentration 10 uM, replicate 1
# [4] = 12 h, 10 µM, compound concentration 10 uM, replicate 2
# [5] = 24 h, 1 µM, compound concentration 1 uM, replicate 1
# [6] = 24 h, 1 µM, compound concentration 1 uM, replicate 2
# [7] = 24 h, 10 µM, compound concentration 10 uM, replicate 1
# [8] = 24 h, 10 µM, compound concentration 10 uM, replicate 2
# [9] = 48 h, 1 µM, compound concentration 1 uM, replicate 1
# [10] = 48 h, 1 µM, compound concentration 1 uM, replicate 2
# [11] = 48 h, 10 µM, compound concentration 10 uM, replicate 1
# [12] = 48 h, 10 µM, compound concentration 10 uM, replicate 2
structure (smiles),measurement,setting,value
N#Cc1c(Oc2cccc(OS(=O)(=O)CCCC(F)(F)F)c2)cccc1C(F)(F)F,Population Apoptotic (%),[1],77%
same,Population Fragmented Nuclei (%),[1],27%
same,Population Healthy Nuclei (%),[1],61%
same,Population Hoechst High Intensity Objects (%),[1],3%
same,Population Membrane Permeable-Phenotype (%),[1],4%
same,Population Mitochondria Different-Phenotype (%),[1],2%
same,Population Mitotic Cells (%),[1],22%
same,Population Normal (%),[1],96%
same,Population Pyknosed Nuclei (%),[1],10%
same,Population Tubulin-Different-Phenotype (%),[1],0%
same,Total Cell Count,[1],220
same,Population Apoptotic (%),[2],81%
same,Population Fragmented Nuclei (%),[2],12%
same,Population Healthy Nuclei (%),[2],76%
same,Population Hoechst High Intensity Objects (%),[2],0%
same,Population Membrane Permeable-Phenotype (%),[2],7%
same,Population Mitochondria Different-Phenotype (%),[2],7%
same,Population Mitotic Cells (%),[2],18%
same,Population Normal (%),[2],99%
same,Population Tubulin-Different-Phenotype (%),[2],8%
same,Total Cell Count,[2],109
same,Population Apoptotic (%),[3],78%
same,Population Fragmented Nuclei (%),[3],27%
same,Population Healthy Nuclei (%),[3],63%
same,Population Hoechst High Intensity Objects (%),[3],3%
same,Population Membrane Permeable-Phenotype (%),[3],11%
same,Population Mitochondria Different-Phenotype (%),[3],8%
same,Population Mitotic Cells (%),[3],21%
same,Population Normal (%),[3],96%
same,Population Pyknosed Nuclei (%),[3],8%
same,Population Tubulin-Different-Phenotype (%),[3],7%
same,Total Cell Count,[3],222
same,Population Apoptotic (%),[4],90%
same,Population Fragmented Nuclei (%),[4],14%
same,Population Healthy Nuclei (%),[4],75%
same,Population Hoechst High Intensity Objects (%),[4],0%
same,Population Membrane Permeable-Phenotype (%),[4],21%
same,Population Mitochondria Different-Phenotype (%),[4],4%
same,Population Mitotic Cells (%),[4],9%
same,Population Normal (%),[4],99%
same,Population Pyknosed Nuclei (%),[4],9%
same,Total Cell Count,[4],112
same,Population Apoptotic (%),[5],75%
same,Population Fragmented Nuclei (%),[5],25%
same,Population Healthy Nuclei (%),[5],61%
same,Population Hoechst High Intensity Objects (%),[5],2%
same,Population Membrane Permeable-Phenotype (%),[5],4%
same,Population Mitochondria Different-Phenotype (%),[5],2%
same,Population Mitotic Cells (%),[5],24%
same,Population Normal (%),[5],97%
same,Population Pyknosed Nuclei (%),[5],12%
same,Population Tubulin-Different-Phenotype (%),[5],3%
same,Total Cell Count,[5],263
same,Population Apoptotic (%),[6],90%
same,Population Fragmented Nuclei (%),[6],12%
same,Population Healthy Nuclei (%),[6],79%
same,Population Hoechst High Intensity Objects (%),[6],1%
same,Population Membrane Permeable-Phenotype (%),[6],11%
same,Population Mitochondria Different-Phenotype (%),[6],3%
same,Population Mitotic Cells (%),[6],10%
same,Population Normal (%),[6],98%
same,Population Pyknosed Nuclei (%),[6],7%
same,Population Tubulin-Different-Phenotype (%),[6],7%
same,Total Cell Count,[6],130
same,Population Apoptotic (%),[7],66%
same,Population Fragmented Nuclei (%),[7],26%
same,Population Healthy Nuclei (%),[7],66%
same,Population Hoechst High Intensity Objects (%),[7],6%
same,Population Membrane Permeable-Phenotype (%),[7],10%
same,Population Mitochondria Different-Phenotype (%),[7],8%
same,Population Mitotic Cells (%),[7],33%
same,Population Normal (%),[7],93%
same,Population Pyknosed Nuclei (%),[7],7%
same,Population Tubulin-Different-Phenotype (%),[7],5%
same,Total Cell Count,[7],252
same,Population Fragmented Nuclei (%),[8],9%
same,Population Healthy Nuclei (%),[8],83%
same,Population Hoechst High Intensity Objects (%),[8],3%
same,Population Membrane Permeable-Phenotype (%),[8],11%
same,Population Mitochondria Different-Phenotype (%),[8],0%
same,Population Normal (%),[8],96%
same,Population Tubulin-Different-Phenotype (%),[8],7%
same,Total Cell Count,[8],130
same,Population Apoptotic (%),[9],87%
same,Population Fragmented Nuclei (%),[9],17%
same,Population Healthy Nuclei (%),[9],70%
same,Population Hoechst High Intensity Objects (%),[9],3%
same,Population Membrane Permeable-Phenotype (%),[9],4%
same,Population Mitochondria Different-Phenotype (%),[9],0%
same,Population Mitotic Cells (%),[9],12%
same,Population Normal (%),[9],96%
same,Population Pyknosed Nuclei (%),[9],11%
same,Population Tubulin-Different-Phenotype (%),[9],3%
same,Total Cell Count,[9],361
same,Population Apoptotic (%),[10],100%
same,Population Fragmented Nuclei (%),[10],16%
same,Population Healthy Nuclei (%),[10],73%
same,Population Hoechst High Intensity Objects (%),[10],2%
same,Population Membrane Permeable-Phenotype (%),[10],9%
same,Population Mitochondria Different-Phenotype (%),[10],4%
same,Population Mitotic Cells (%),[10],0%
same,Population Normal (%),[10],97%
same,Population Pyknosed Nuclei (%),[10],9%
same,Population Tubulin-Different-Phenotype (%),[10],7%
same,Total Cell Count,[10],195
same,Population Apoptotic (%),[11],91%
same,Population Fragmented Nuclei (%),[11],23%
same,Population Healthy Nuclei (%),[11],64%
same,Population Hoechst High Intensity Objects (%),[11],4%
same,Population Membrane Permeable-Phenotype (%),[11],10%
same,Population Mitochondria Different-Phenotype (%),[11],6%
same,Population Mitotic Cells (%),[11],8%
same,Population Normal (%),[11],95%
same,Population Pyknosed Nuclei (%),[11],11%
same,Population Tubulin-Different-Phenotype (%),[11],6%
same,Total Cell Count,[11],328
same,Population Apoptotic (%),[12],100%
same,Population Fragmented Nuclei (%),[12],11%
same,Population Healthy Nuclei (%),[12],77%
same,Population Hoechst High Intensity Objects (%),[12],3%
same,Population Membrane Permeable-Phenotype (%),[12],13%
same,Population Mitochondria Different-Phenotype (%),[12],4%
same,Population Mitotic Cells (%),[12],0%
same,Population Normal (%),[12],96%
same,Population Pyknosed Nuclei (%),[12],10%
same,Population Tubulin-Different-Phenotype (%),[12],7%
same,Total Cell Count,[12],184
